Assay results as given in ChEMBL document CHEMBL3286203, “Reactive oxygen species (ROS) inducible DNA cross-linking agents and their effect on cancer cells and normal lymphocytes” (J Med Chem, 2014).
Activity calls are given as the source filed them. No cut-off for these calls is given here.

How the values were obtained:
[1] = Induction of apoptosis in human CLL cells at 10 uM after 24 hrs by Annexin/propidium iodide staining-based assay (reference value: 95%); assay type: functional
[2] = Induction of apoptosis in human CLL cells at 10 uM after 48 hrs by Annexin/propidium iodide staining-based assay (reference value: 91%); assay type: functional
NCI-H226 = assay: Cytotoxicity against human NCI-H226 cells after 48 hrs by SRB assay; assay type: functional; conditions: NCI-H226, 48 h
Summary of the method: (§1)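 GI50 from the NCI Developmental Therapeutics Program in vitro human tumor cell screen. Cell lines were maintained in RPMI 1640 with 5% fetal bovine serum and 2 mM L-glutamine. They were seeded at 5000–40 000 cells/well, depending on each line's doubling time, then exposed to drug for 48 h at 37 °C, 5% CO2.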

NCI-H460 = assay: Cytotoxicity against human NCI-H460 cells after 48 hrs by SRB assay; assay type: functional; conditions: NCI-H460, 48 h; summary of the method: as §1
COLO 205 = assay: Cytotoxicity against human COLO205 cells after 48 hrs by SRB assay; assay type: functional; conditions: COLO 205, 48 h
Summary of the method: (§2)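 GI50 was determined in the NCI Developmental Therapeutics Program in vitro 60-line cancer screen. Tumour lines were maintained in RPMI 1640 containing 5% FBS and 2 mM L-glutamine. Cells were inoculated at 5000–40 000 cells/well according to each line's doubling time before drug exposure.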

HCC 2998 = assay: Cytotoxicity against human HCC2998 cells after 48 hrs by SRB assay; assay type: functional; conditions: HCC 2998, 48 h; summary of the method: as §2
HCT-116 = assay: Cytotoxicity against human HCT116 cells after 48 hrs by SRB assay; assay type: functional; conditions: HCT-116, 48 h; summary of the method: as §2
[3] = Cytotoxicity against human HCT15 cells after 48 hrs by SRB assay; assay type: functional; conditions: HCT-15, 48 h; summary of the method: as §2
SNB-19 = assay: Cytotoxicity against human SNB19 cells after 48 hrs by SRB assay; assay type: functional; conditions: SNB-19, 48 h
Summary of the method: (§3)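 GI50 from the NCI-60 DTP human tumour line screen. Lines grown in RPMI 1640 with 5% fetal bovine serum and 2 mM L-glutamine, plated at 5000–40 000 cells/well according to doubling time. Incubated 48 h at 37 °C, 5% CO2.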

SNB-75 = assay: Cytotoxicity against human SNB75 cells after 48 hrs by SRB assay; assay type: functional; conditions: SNB-75, 48 h; summary of the method: as §3
U-251 = assay: Cytotoxicity against human U251 cells after 48 hrs by SRB assay; assay type: functional; conditions: U-251, 48 h; summary of the method: as §3
M14 = assay: Cytotoxicity against human M14 cells after 48 hrs by SRB assay; assay type: functional; conditions: M14, 48 h; summary of the method: as §2
MDA-MB-435 = assay: Cytotoxicity against human MDA-MB-435 cells after 48 hrs by SRB assay; assay type: functional; conditions: MDA-MB-435, 48 h; summary of the method: as §1
SK-MEL-28 = assay: Cytotoxicity against human SK-MEL-28 cells after 48 hrs by SRB assay; assay type: functional; conditions: SK-MEL-28, 48 h; summary of the method: as §1
[4] = Cytotoxicity against human OVCAR3 cells after 48 hrs by SRB assay; assay type: functional; conditions: OVCAR-3, 48 h; summary of the method: as §1
[5] = Cytotoxicity against human NCI-ADR-RES cells after 48 hrs by SRB assay; assay type: functional; summary of the method: as §1
SK-OV-3 = assay: Cytotoxicity against human SKOV3 cells after 48 hrs by SRB assay; assay type: functional; conditions: SK-OV-3, 48 h; summary of the method: as §1
ACHN = assay: Cytotoxicity against human ACHN cells after 48 hrs by SRB assay; assay type: functional; summary of the method: as §2
PC-3 = assay: Cytotoxicity against human PC3 cells after 48 hrs by SRB assay; assay type: functional; conditions: PC-3, 48 h; summary of the method: as §1
[6] = 1-Octanol-PBS partition coefficient, log P of the compound; assay type: physicochemical
CLL [7] = assay: Induction of apoptosis in human CLL cells at 10 uM by Annexin/propidium iodide staining-based assay; assay type: functional, cell-based; conditions: TDE = time-dependent effect
[8] = (§4) Induction of apoptosis in human CLL cells after 24 hrs by Annexin/propidium iodide staining-based assay; assay type: functional, cell-based
Summary of the method: (§5)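 Primary CLL lymphocytes, Ficoll-Hypaque isolated from patient peripheral blood. Held fresh in RPMI 1640 with 10% autologous plasma. Dose–response over 24 h (n = 3). Apoptosis by annexin V–FITC/PI double staining and flow cytometry; IC50 derived from the dose–response.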

CLL [9] = assay: as §4; assay type: functional, cell-based; summary of the method: as §5
[10] = Induction of apoptosis in human lymphocytes at 10 uM after 24 to 48 hrs by Annexin/propidium iodide staining-based assay; assay type: cell-based; conditions: lymphocyte
[11] = Induction of [32P]-labeled 49-mer oligonucleotide duplex DNA 12' with GNC sequence in middle (unknown origin) interstrand cross-linking at 1 mM after 12 hrs by PAGE in presence of H2O2
[12] = Induction of [32P]-labeled 49-mer oligonucleotide duplex DNA 12 with GNC sequence at terminus (unknown origin) interstrand cross-linking at 1 mM after 16 hrs by PAGE in presence of O2-
[13] = Induction of [32P]-labeled 49-mer oligonucleotide duplex DNA 12 with GNC sequence at terminus (unknown origin) interstrand cross-linking at 1 mM after 16 hrs by PAGE in presence of TBHP
[14] = Induction of [32P]-labeled 49-mer oligonucleotide duplex DNA 12 with GNC sequence at terminus (unknown origin) interstrand cross-linking at 1 mM after 16 hrs by PAGE in presence of OCL-
[15] = Drug level in deuterated phosphate buffer treated with 40 mM N,N-Bis(2-chloroethyl)-4-(4,4,5,5-tetramethyl-1,3,2-dioxaborolan-2-yl)aniline after 24 hrs by 1H-NMR analysis; assay type: physicochemical
Summary of the method: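 1H NMR of the boronate mustard (40 mM) held 24 h in deuterated potassium phosphate buffer (4.0 mM) with no H2O2. Solvent was 1.0 M deuterated potassium phosphate buffer/DMSO-d6/D2O = 2:450:48.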

[16] = Induction of [32P]-labeled 49-mer oligonucleotide duplex DNA 12 interstrand cross-linking (unknown origin) at purine nucleotide site using compound radiolabeled at 3' of 12a in phosphate buffer at pH 7 at 90 degC after 30 mins by PAGE
[17] = Induction of [32P]-labeled 49-mer oligonucleotide duplex DNA 12 interstrand cross-linking (unknown origin) at purine nucleotide site using compound radiolabeled at 5' of 12a at 90 deg C after 30 mins by PAGE in presence of piperidine
Summary of the method: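 Cross-linked duplex, with strand 12a 32P-labelled at the 5′ end, heated at 90 °C either in phosphate buffer pH 7.0 or in 1.0 M piperidine. Cleavage sites were assigned by denaturing PAGE against G + A sequencing and Fe·EDTA markers.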

RPMI-8226 = assay: Cytotoxicity against human RPMI8226 cells after 48 hrs by SRB assay; assay type: functional; conditions: RPMI-8226, 48 h; summary of the method: as §1
CLL [18] = assay: Induction of apoptosis in human CLL cells at 10 uM after 24 hrs by DCDFA assay in presence of NAC; assay type: functional, cell-based
CLL [19] = assay: Induction of ROS generation in human CLL cells at 10 uM after 24 hrs by DCDFA assay in presence of NAC; assay type: functional, cell-based
Summary of the method: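 Primary CLL cells given compound (10 μM) with or without N-acetyl cysteine ([…]) for 24 h. Global ROS measured by DCFDA staining and flow histograms; n = 8 patient samples.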

Compound	GI50 (NCI-H226) [µM]	GI50 (NCI-H460) [µM]	GI50 (COLO 205) [µM]	GI50 (HCC 2998) [µM]	GI50 (HCT-116) [µM]	GI50 [3] [µM]	GI50 (SNB-19) [µM]	GI50 (SNB-75) [µM]	GI50 (U-251) [µM]	GI50 (M14) [µM]	GI50 (MDA-MB-435) [µM]	GI50 (SK-MEL-28) [µM]	GI50 [4] [µM]	GI50 [5] [µM]	GI50 (SK-OV-3) [µM]	GI50 (ACHN) [µM]	GI50 (PC-3) [µM]	Activity [16]	Activity [17]	GI50 (RPMI-8226) [µM]	other results
CC1(C)OB(c2ccc(N(CCCl)CCCl)cc2)OC1(C)C	12.9	0.33	11.6	14.9	11.6	13.2	8.06	7.98	3.75	5.1	14.2	21	14.6	5.33	8.03	3.64	14.3	Active	Active	10.9	Activity [1]: 93%; Activity [2]: 83%; logP [6]: 2.8; Activity (CLL [7]): tde; IC50 [8]: 9.26 µM; Activity (CLL [9]): Dose-dependent effect; Activity [10]: Toxic; Activity [11]: 27%; Activity [12]: 5%; Activity [13]: 1%; Activity [14]: 0.9%; Drug metabolism [15]: metabolite_detected
CC1(C)OB(c2ccc(N(CCCl)CCOS(C)(=O)=O)cc2)OC1(C)C	10.4	0.49	11	14.6	11.1	13.5	10.2	5.85	0.7	5.68	15.3	15.6	13.4	6.52	8.96	3.03	15.1	Active	Active	14.7	Activity [12]: 5%; Activity [13]: 1%; Activity [14]: 0.9%
CC1(C)OB(c2ccc(N(CCBr)CCOS(C)(=O)=O)cc2)OC1(C)C																		Active	Active		
CC1(C)OB(c2ccc(N(CCCl)CCBr)cc2)OC1(C)C	11.9	0.42	11.4	24	13.9	17.1	10.6	10.7	5.07	7.86	16.5	20.6	15	6.69	9.25	3.4	17.7	Active	Active	19.4	Activity [1]: 90%; Activity [2]: 81%; Activity (CLL [7]): tde; IC50 [8]: 10.8 µM; Activity (CLL [9]): Dose-dependent effect; Activity [10]: Toxic; Activity (CLL [18]): inactive; Activity (CLL [19]): inactive
CC1(C)OB(c2ccc(N(CCBr)CCBr)cc2)OC1(C)C																		Active	Active		Activity [11]: 35%
